Measured values: ChEMBL document CHEMBL1136726, “Synthesis and characterization of iodine-123 labeled 2beta-carbomethoxy-3beta-(4'-((Z)-2-iodoethenyl)phenyl)nortropane. A ligand for in vivo imaging of serotonin transporters by single-photon-emission tomography” (J Med Chem, 2003)
“And” between values parts separate entries of the source, which are not always exact repeats. Equal values may be shown once.

Assays:
Rattus norvegicus [1] = assay: Distribution of radioactivity in rat brain region cerebellum 60 min after intravenous administration of iodine labeled compound in absence of blocker in study 1; format: ADME, organism-based; conditions: in vivo, 1 h
Summary of the method: (§1)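 Male Sprague–Dawley rats (250–300 g), ketamine-anesthetized. Blocker (2 mg/kg) or none was given iv 15 min before tail-vein radioligand (10 µCi in 0.2 mL 10% EtOH/saline). Rats were killed at 60 min with im pentobarbital. Brain regions were dissected, weighed and gamma-counted. % dose/g was taken from decay-corrected, background-subtracted counts versus the injected dose.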

Rattus norvegicus [2] = assay: Distribution of radioactivity in rat heart 30 min after intravenous administration of iodine labeled compound; format: ADME, organism-based; conditions: in vivo, 0.5 h
Summary of the method: (§2)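 Tail-vein injection of [123I]ZIENT (10 μCi in 0.2 mL 10% EtOH/0.9% NaCl, then 0.4 mL saline flush) into ketamine-anaesthetised male Sprague–Dawley rats (225–300 g). Animals were killed by cardiac excision at set times. Organs were excised, rinsed, blotted, weighed and gamma-counted. % dose/g was calculated against diluted aliquots of injectate. Mean ± SE, n=4–5.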

Rattus norvegicus [3] = assay: Distribution of radioactivity in rat muscle tissue 120 min after intravenous administration of iodine labeled compound; format: ADME, organism-based; conditions: in vivo, 2 h; summary of the method: as §2
Rattus norvegicus [4] = assay: Ratio of distribution of radioactivity in rat brain hypothalamus and cerebellum 60 min after intravenous administration of iodine labeled compound; format: ADME, organism-based; conditions: in vivo, 1 h
Summary of the method: (§3)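 Male Sprague–Dawley rats (225–300 g) under ketamine anaesthesia were given [123I]ZIENT (10 μCi) in 0.2 mL 10% EtOH/0.9% NaCl into the tail vein, with a saline flush. Hypothalamus, prefrontal cortex, striatum, pons and cerebellum were dissected and gamma-counted. % injected dose/g came from decay-corrected counts against the diluted injected dose, and region/cerebellum ratios were taken from these. Mean ± SE, n=4–5.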

Rattus norvegicus [5] = assay: Distribution of radioactivity in rat testis 120 min after intravenous administration of iodine labeled compound; format: ADME, organism-based; conditions: in vivo, 2 h; summary of the method: as §2
Rattus norvegicus [6] = assay: Distribution of radioactivity in rat brain prefrontal cortex 30 min after intravenous administration of iodine labeled compound; format: ADME, organism-based; conditions: in vivo, 0.5 h
Summary of the method: (§4)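 Male Sprague–Dawley rats (225–300 g) under ketamine received 10 µCi radioligand iv (tail vein) in 10% EtOH/saline. Hypothalamus, prefrontal cortex, striatum, pons and cerebellum were dissected, weighed and gamma-counted. % injected dose/g was taken from decay-corrected counts versus diluted dose. Mean ± SE and range, n=5 (5, 30 min) or 4 (60, 120 min).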

Rattus norvegicus [7] = assay: Distribution of radioactivity in rat brain striatum 120 min after intravenous administration of iodine labeled compound; format: ADME, organism-based; conditions: in vivo, 2 h; summary of the method: as §3
Rattus norvegicus [8] = assay: Distribution of radioactivity in rat brain prefrontal cortex 120 min after intravenous administration of iodine labeled compound; format: ADME, organism-based; conditions: in vivo, 2 h; summary of the method: as §4
[9] = molecular target: Sodium-dependent noradrenaline transporter (Homo sapiens, UniProt P23975); assay: In vitro competitive binding versus [3H]- […] in murine kidney cells transfected with cDNA for human norepinephrine transporter (NET); format: cell-based
Rattus norvegicus [10] = assay: Ratio of distribution of radioactivity in rat brain region pons and cerebellum 60 min after intravenous administration of iodine labeled compound in presence of RTI-113 blocker in study 1; format: ADME, organism-based; conditions: in vivo, 1 h
Rattus norvegicus [11] = assay: Distribution of radioactivity in rat kidney 120 min after intravenous administration of iodine labeled compound; format: ADME, organism-based; conditions: in vivo, 2 h; summary of the method: as §2
Rattus norvegicus [12] = assay: Distribution of radioactivity in rat brain hypothalamus 60 min after intravenous administration of iodine labeled compound; format: ADME, organism-based; conditions: in vivo, 1 h; summary of the method: as §4
Rattus norvegicus [13] = assay: Ratio of distribution of radioactivity in rat brain region hypothalamus and cerebellum 60 min after intravenous administration of iodine labeled compound in presence of reboxetine blocker in study 2; format: ADME, organism-based; conditions: in vivo, 1 h
Rattus norvegicus [14] = assay: Ratio of distribution of radioactivity in rat brain region striatum and cerebellum 60 min after intravenous administration of iodine labeled compound in absence of blocker in study 2; format: ADME, organism-based; conditions: in vivo, 1 h
Rattus norvegicus [15] = assay: Distribution of radioactivity in rat liver 30 min after intravenous administration of iodine labeled compound; format: ADME, organism-based; conditions: in vivo, 0.5 h; summary of the method: as §2
Rattus norvegicus [16] = assay: Ratio of distribution of radioactivity in rat brain region hypothalamus and cerebellum 60 min after intravenous administration of iodine labeled compound in absence of blocker in study 2; format: ADME, organism-based; conditions: in vivo, 1 h
Rattus norvegicus [17] = assay: Distribution of radioactivity in rat brain hypothalamus 5 min after intravenous administration of iodine labeled compound; format: ADME, organism-based; conditions: in vivo; summary of the method: as §4
Rattus norvegicus [18] = assay: Distribution of radioactivity in rat blood 120 min after intravenous administration of iodine labeled compound; format: ADME, organism-based; conditions: in vivo, 2 h
Summary of the method: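 Male Sprague–Dawley rats (225–300 g) under ketamine received 10 µCi radioligand in 0.2 mL 10% EtOH/0.9% NaCl via tail vein, then a saline flush. Killed by cardiac excision at set times. Organs were excised, weighed and gamma-counted. % dose/g was taken against diluted injectate. Mean ± SE and range, n=4 (5 min) or 5 (30–120 min).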

Rattus norvegicus [19] = assay: Distribution of radioactivity in rat brain region hypothalamus 60 min after intravenous administration of iodine labeled compound in absence of blocker in study 1; format: ADME, organism-based; conditions: in vivo, 1 h; summary of the method: as §1
Rattus norvegicus [20] = assay: Distribution of radioactivity in rat brain region pons 60 min after intravenous administration of iodine labeled compound in presence of RTI-113 blocker in study 1; format: ADME, organism-based; conditions: in vivo, 1 h; summary of the method: as §1
Rattus norvegicus [21] = assay: Distribution of radioactivity in rat brain 5 min after intravenous administration of iodine labeled compound; format: ADME, organism-based; conditions: in vivo
Rattus norvegicus [22] = assay: Distribution of radioactivity in rat brain region cerebellum 60 min after intravenous administration of iodine labeled compound in presence of RTI-113 blocker in study 2; format: ADME, organism-based; conditions: in vivo, 1 h; summary of the method: as §1
Rattus norvegicus [23] = assay: Distribution of radioactivity in rat spleen 5 min after intravenous administration of iodine labeled compound; format: ADME, organism-based; conditions: in vivo; summary of the method: as §2
Rattus norvegicus [24] = assay: Distribution of radioactivity in rat brain region pons 60 min after intravenous administration of iodine labeled compound in presence of fluvoxamine blocker in study 1; format: ADME, organism-based; conditions: in vivo, 1 h; summary of the method: as §1
Rattus norvegicus [25] = assay: Ratio of distribution of radioactivity in rat brain region prefrontal cortex and cerebellum 60 min after intravenous administration of iodine labeled compound in presence of reboxetine blocker in study 2; format: ADME, organism-based; conditions: in vivo, 1 h
Rattus norvegicus [26] = assay: Distribution of radioactivity in rat brain region pons 60 min after intravenous administration of iodine labeled compound in presence of reboxetine blocker in study 2; format: ADME, organism-based; conditions: in vivo, 1 h; summary of the method: as §1
Rattus norvegicus [27] = assay: Distribution of radioactivity in rat thyroid 5 min after intravenous administration of iodine labeled compound; format: ADME, organism-based, Thyroid gland; conditions: in vivo; summary of the method: as §2
Rattus norvegicus [28] = assay: Distribution of radioactivity in rat brain region striatum 60 min after intravenous administration of iodine labeled compound in presence of fluvoxamine blocker in study 1; format: ADME, organism-based; conditions: in vivo, 1 h
Summary of the method: (§5)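 Male Sprague–Dawley rats (250–300 g), ketamine-anaesthetised, received [123I]ZIENT (10 μCi) in 0.2 mL 10% ethanol/0.9% NaCl via the tail vein. […] Rats were killed at 60 min with pentobarbital, brain regions dissected and gamma-counted. Values are % dose/g from decay-corrected, background-subtracted counts against the diluted injected dose.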

Rattus norvegicus [29] = assay: Distribution of radioactivity in rat brain region frontal cortex 60 min after intravenous administration of iodine labeled compound in presence of reboxetine blocker in study 2; format: ADME, organism-based; conditions: in vivo, 1 h; summary of the method: as §1
Rattus norvegicus [30] = assay: Distribution of radioactivity in rat muscle tissue 60 min after intravenous administration of iodine labeled compound; format: ADME, organism-based; conditions: in vivo, 1 h; summary of the method: as §2
Rattus norvegicus [31] = assay: Distribution of radioactivity in rat brain cerebellum 60 min after intravenous administration of iodine labeled compound; format: ADME, organism-based; conditions: in vivo, 1 h; summary of the method: as §4
Rattus norvegicus [32] = assay: Distribution of radioactivity in rat brain pons 30 min after intravenous administration of iodine labeled compound; format: ADME, organism-based; conditions: in vivo, 0.5 h; summary of the method: as §4
Rattus norvegicus [33] = assay: Distribution of radioactivity in rat brain prefrontal cortex 5 min after intravenous administration of iodine labeled compound; format: ADME, organism-based; conditions: in vivo; summary of the method: as §4
Rattus norvegicus [34] = assay: Distribution of radioactivity in rat brain region striatum 60 min after intravenous administration of iodine labeled compound in absence of blocker in study 2; format: ADME, organism-based; conditions: in vivo, 1 h; summary of the method: as §5
Rattus norvegicus [35] = assay: Distribution of radioactivity in rat brain region hypothalamus 60 min after intravenous administration of iodine labeled compound in absence of blocker in study 2; format: ADME, organism-based; conditions: in vivo, 1 h; summary of the method: as §1

Sodium-dependent noradrenaline transporter, sequence (P23975 whole entry): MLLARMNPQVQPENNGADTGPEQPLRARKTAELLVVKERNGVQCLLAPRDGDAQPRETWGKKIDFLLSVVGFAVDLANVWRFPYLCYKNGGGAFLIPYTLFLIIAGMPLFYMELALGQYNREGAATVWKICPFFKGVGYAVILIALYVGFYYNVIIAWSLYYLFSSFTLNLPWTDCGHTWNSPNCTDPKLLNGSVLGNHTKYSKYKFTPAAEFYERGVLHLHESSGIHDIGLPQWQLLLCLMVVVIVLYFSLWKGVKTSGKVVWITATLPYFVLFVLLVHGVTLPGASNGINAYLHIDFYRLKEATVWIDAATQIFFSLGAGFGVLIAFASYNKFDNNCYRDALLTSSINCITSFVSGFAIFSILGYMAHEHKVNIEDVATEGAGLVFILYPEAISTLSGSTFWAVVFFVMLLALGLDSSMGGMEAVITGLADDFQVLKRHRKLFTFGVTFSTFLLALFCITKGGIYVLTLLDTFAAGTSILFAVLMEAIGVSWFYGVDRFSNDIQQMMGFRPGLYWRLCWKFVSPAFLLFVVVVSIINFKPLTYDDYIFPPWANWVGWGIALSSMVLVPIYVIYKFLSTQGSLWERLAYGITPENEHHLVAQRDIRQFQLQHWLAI

COC(=O)[C@@H]1C2CCC(C[C@@H]1c1ccc(/C=C\I)cc1)N2 (stereo not given in full)
Distribution (dose/g) (Rattus norvegicus [1]): 0.24% and 0.19%
Distribution (dose/g) (Rattus norvegicus [2]): 0.36%
Distribution (dose/g) (Rattus norvegicus [3]): 0.17%
Distribution (dose/g) (Rattus norvegicus [4]): 3.08%
Distribution (dose/g) (Rattus norvegicus [5]): 0.31%
Distribution (dose/g) (Rattus norvegicus [6]): 0.82%
Distribution (dose/g) (Rattus norvegicus [7]): 0.49%
Distribution (dose/g) (Rattus norvegicus [8]): 0.49%
Ki [9]: 24 nM
Distribution (dose/g) (Rattus norvegicus [10]): 2.24%
Distribution (dose/g) (Rattus norvegicus [11]): 0.31%
Distribution (dose/g) (Rattus norvegicus [12]): 0.77%
Distribution (dose/g) (Rattus norvegicus [13]): 2.83%
Distribution (dose/g) (Rattus norvegicus [14]): 3.32%
Distribution (dose/g) (Rattus norvegicus [15]): 0.31%
Distribution (dose/g) (Rattus norvegicus [16]): 3.95%
Distribution (dose/g) (Rattus norvegicus [17]): 0.58%
Distribution (dose/g) (Rattus norvegicus [18]): 0.31%
Distribution (dose/g) (Rattus norvegicus [19]): 0.92%
Distribution (dose/g) (Rattus norvegicus [20]): 0.56%
Distribution (dose/g) (Rattus norvegicus [21]): 0.83%
Distribution (dose/g) (Rattus norvegicus [22]): 0.25%
Distribution (dose/g) (Rattus norvegicus [23]): 1.81%
Distribution (dose/g) (Rattus norvegicus [24]): 0.25%
Distribution (dose/g) (Rattus norvegicus [25]): 3.07%
Distribution (dose/g) (Rattus norvegicus [26]): 0.53%
Distribution (dose/g) (Rattus norvegicus [27]): 0.17%
Distribution (dose/g) (Rattus norvegicus [28]): 0.3%
Distribution (dose/g) (Rattus norvegicus [29]): 0.63%
Distribution (dose/g) (Rattus norvegicus [30]): 0.2%
Distribution (dose/g) (Rattus norvegicus [31]): 0.25%
Distribution (dose/g) (Rattus norvegicus [32]): 0.6%
Distribution (dose/g) (Rattus norvegicus [33]): 0.77%
Distribution (dose/g) (Rattus norvegicus [34]): 0.63%
Distribution (dose/g) (Rattus norvegicus [35]): 0.75%
